Measured values published in ChEMBL document CHEMBL4402600, “Discovery of a Dual Tubulin Polymerization and Cell Division Cycle 20 Homologue Inhibitor via Structural Modification on Apcin” (J Med Chem, 2020).
pIC50, pKd: −log10 of the molar value. The source made the active and inactive calls. The rule behind the calls is not given here.

What was measured:
HepG2 [1] = assay: Cytotoxicity in human HepG2 cells assessed as reduction in cell viability incubated for 48 hrs by MTT assay; type: functional, cell-based; details: HepG2, 48 h
Summary of the method: (§1)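 Cells grown at 37°C, 5% CO₂ (HepG2, OVCAR-3, Caov-3 in DMEM + 10% FBS; A549, HeLa, A375, MCF-7 in RPMI 1640 + 10% FBS). Seeded at 4-5×10³/well in triplicate, adhered overnight, exposed to 0.03–300 μM (DMSO <0.1%) for 48 h. MTT added for 4 h, formazan dissolved in DMSO, absorbance read. IC50 from dose–response curves, mean ± SD of at least three independent experiments.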

HepG2 [2] = assay: Induction of apoptosis in human HepG2 cells assessed as necrotic cells level at 100 uM incubated for 24 hrs by Annexin V-FITC/PI staining based flow cytometry (reference value: 1.48%); type: functional
[3] = biological target: T1, Cell division cycle protein 20 homolog (Homo sapiens, UniProt Q12834); assay: Inhibition of CDC20 in human HepG2 cells assessed as increase in Aurora A protein degradation at 30 uM measured after 1 to 12 hrs by Western blot analysis; type: cell-based
Summary of the method: (§2)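 Time course in HepG2: cyclin B1, Aurora A, Bim and cleaved PARP examined by Western blot at 1, 2, 4, 8 and 12 h after adding 30 μM compound; lysis in RIPA with inhibitors, 25 μg protein per lane, ECL detection.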

[4] = biological target: Fizzy-related protein homolog (Homo sapiens) (UniProt Q9UM11); assay: Inhibition of CDH1 in human HepG2 cells assessed as effect on Aurora A protein expression at 30 uM incubated for 48 hrs by Western blot Analysis; type: cell-based
Summary of the method: (§3)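 HepG2 lysates in RIPA buffer with protease/phosphatase inhibitors; 25 μg protein by SDS-PAGE/PVDF, blocked in 5% milk/TBST, primary antibodies overnight at 4°C (Cyclin A2, Cyclin B1, Bim, Aurora A, Skp2), HRP secondary 1 h at room temperature, ECL; bands quantified by densitometry.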

[5] = biological target: T1, Cell division cycle protein 20 homolog; assay: Inhibition of CDC20 in human HepG2 cells assessed as increase in stability of cyclin B1 protein at 30 uM measured after 2 to 8 hrs by Western blot Analysis; type: cell-based; summary of the method: as §2
HepG2 [6] = assay: Inhibition of mitotic exit in human HepG2 cells assessed as increase in nuclear phosphohistone H3 levels at 3 to 30 uM incubated for 48 hrs by Western blot analysis relative to control; type: functional, cell-based
MCF7 = assay: Cytotoxicity in human MCF7 cells assessed as reduction in cell viability incubated for 48 hrs by MTT assay; type: functional, cell-based; details: MCF7, 48 h; summary of the method: as §1
[7] = biological target: T1, Cell division cycle protein 20 homolog; assay: Inhibition of CDC20 in human HepG2 cells assessed as increase in stability of Bim protein at 30 uM measured after 2 to 8 hrs by Western blot Analysis; type: cell-based; summary of the method: as §2
HepG2 [8] = assay: Induction of apoptosis in human HepG2 cells assessed as viable cells level at 100 uM incubated for 24 hrs by Annexin V-FITC/PI staining based flow cytometry (reference value: 89.38%); type: functional
[9] = biological target: T1, Cell division cycle protein 20 homolog; assay: Inhibition of CDC20 in human HepG2 cells assessed as increase in Bim protein levels at 30 uM incubated for 48 hrs by Western blot Analysis; type: cell-based; summary of the method: as §3
Caov-3 cell line = assay: Cytotoxicity in human Caov3 cells assessed as reduction in cell viability incubated for 48 hrs by MTT assay; type: functional, cell-based; details: Caov-3, 48 h; summary of the method: as §1
HeLa = assay: Cytotoxicity in human HeLa cells assessed as reduction in cell viability incubated for 48 hrs by MTT assay; type: functional, cell-based; summary of the method: as §1
HepG2 [10] = assay: Induction of apoptosis in human HepG2 cells assessed as increase in cleaved caspase-3 level at 3 to 30 uM incubated for 48 hrs by Western blot analysis; type: functional, cell-based
Summary of the method: (§4)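 HepG2 cells treated 48 h. Lysates in RIPA buffer with protease/phosphatase inhibitors; 25 μg protein run on SDS-PAGE, transferred to PVDF, blocked in 5% milk/TBST, primary antibodies overnight at 4°C (caspase-3, cleaved caspase-3, cleaved PARP), HRP secondary 1 h at room temperature, ECL detection; densitometry quantified.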

HepG2 [11] = assay: Inhibition of mitotic exit in human HepG2 cells assessed as increase in nuclear phosphohistone H3 levels incubated for 48 hrs by immunofluorescence assay; type: functional, cell-based
Summary of the method: (§5)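 HepG2 seeded at 4×10³/well, overnight adhesion, treated 48 h. Fixed 15 min in 4% formaldehyde, permeabilized with Triton X-100, BSA-blocked, anti-phospho-histone H3 (Ser10) at 4°C overnight, fluorescent anti-rabbit secondary, DAPI counterstain. Fluorescence read relative to DMSO control; PHH3-positive cells counted in random fields as % of total. At least two experiments.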

HepG2 [12] = assay: Inhibition of mitotic exit in human HepG2 cells assessed as increase in nuclear phosphohistone H3 levels at 30 uM incubated for 48 hrs by immunofluorescence assay relative to control; type: functional; parameters: scale not given: the % may be the effect or the level left; summary of the method: as §5
[13] = biological target: T1, Cell division cycle protein 20 homolog; assay: Inhibition of CDC20 in human HepG2 cells assessed as increase in stability of Bim protein at 30 uM measured after 1 to 12 hrs by Western blot Analysis
HepG2 [14] = assay: Induction of apoptosis in human HepG2 cells assessed as early apoptotic cells level at 100 uM incubated for 24 hrs by Annexin V-FITC/PI staining based flow cytometry (reference value: 4.02%); type: functional
A549 = assay: Cytotoxicity in human A549 cells assessed as reduction in cell viability incubated for 48 hrs by MTT assay; type: functional, cell-based; details: A549, 48 h; summary of the method: as §1
HepG2 [15] = assay: Induction of apoptosis in human HepG2 cells assessed as late apoptotic cells level at 100 uM incubated for 24 hrs by Annexin V-FITC/PI staining based flow cytometry (reference value: 5.12%); type: functional
[16] = biological target: Fizzy-related protein homolog (Homo sapiens) (UniProt Q9UM11); assay: Inhibition of CDH1 in human HepG2 cells assessed as effect on Skp2 protein expression at 30 uM incubated for 48 hrs by Western blot Analysis; type: cell-based; summary of the method: as §3
[17] = biological target: T1, Cell division cycle protein 20 homolog; assay: Binding affinity to CDC20 (unknown origin) by SPR analysis
Summary of the method: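 Recombinant human Cdc20 (>95% pure) coupled by EDC/NHS to an acid-coupling chip; PBS pH 7.4 running buffer. Compounds injected as a gradient dilution series starting at 200 μM, 120-140 s association, 160 s dissociation. Steady-state values plotted against concentration; K_D from a one-to-one / single-site model.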

HepG2 [18] = assay: Induction of apoptosis in human HepG2 cells assessed as increase in cleaved PARP level at 3 to 30 uM incubated for 48 hrs by Western blot analysis; type: functional, cell-based; summary of the method: as §4
[19] = biological target: T1, Cell division cycle protein 20 homolog; assay: Inhibition of CDC20 in human HepG2 cells assessed as decrease in cyclin B degradation at 30 uM incubated for 48 hrs by Western blot Analysis; type: cell-based; summary of the method: as §3
A-375 = assay: Cytotoxicity in human A375 cells assessed as reduction in cell viability incubated for 48 hrs by MTT assay; type: functional, cell-based; details: A-375, 48 h; summary of the method: as §1
HepG2 [20] = assay: Induction of apoptosis in human HepG2 cells assessed as late apoptotic cells level at 300 uM incubated for 24 hrs by Annexin V-FITC/PI staining based flow cytometry (reference value: 5.12%); type: functional
OVCAR-3 = assay: Cytotoxicity in human OVCAR3 cells assessed as reduction in cell viability incubated for 48 hrs by MTT assay; type: functional, cell-based; details: OVCAR-3, 48 h; summary of the method: as §1
HepG2 [21] = assay: Induction of apoptosis in human HepG2 cells assessed as increase in cleaved caspase-3 level at 30 to 100 uM incubated for 48 hrs by Western blot analysis; type: functional, cell-based; summary of the method: as §4
HepG2 [22] = assay: Induction of apoptosis in human HepG2 cells assessed as increase in cleaved PARP level at 30 to 100 uM incubated for 48 hrs by Western blot analysis; type: functional, cell-based; summary of the method: as §4
HepG2 [23] = assay: Induction of apoptosis in human HepG2 cells assessed as necrotic cells level at 300 uM incubated for 24 hrs by Annexin V-FITC/PI staining based flow cytometry (reference value: 1.48%); type: functional
[24] = biological target: T1, Cell division cycle protein 20 homolog; assay: Inhibition of CDC20 in human HepG2 cells assessed as increase in Bim protein levels at 100 uM incubated for 48 hrs by Western blot Analysis; type: cell-based; summary of the method: as §3
HepG2 [25] = assay: Induction of apoptosis in human HepG2 cells assessed as early apoptotic cells level at 300 uM incubated for 24 hrs by Annexin V-FITC/PI staining based flow cytometry (reference value: 4.02%); type: functional
HepG2 [26] = assay: Induction of apoptosis in human HepG2 cells assessed as viable cells level at 300 uM incubated for 24 hrs by Annexin V-FITC/PI staining based flow cytometry (reference value: 89.38%); type: functional
HepG2 [27] = assay: Inhibition of mitotic exit in human HepG2 cells assessed as increase in nuclear phosphohistone H3 levels at 10 to 100 uM incubated for 48 hrs by relative to control

T1 sequence (Q12834 whole entry): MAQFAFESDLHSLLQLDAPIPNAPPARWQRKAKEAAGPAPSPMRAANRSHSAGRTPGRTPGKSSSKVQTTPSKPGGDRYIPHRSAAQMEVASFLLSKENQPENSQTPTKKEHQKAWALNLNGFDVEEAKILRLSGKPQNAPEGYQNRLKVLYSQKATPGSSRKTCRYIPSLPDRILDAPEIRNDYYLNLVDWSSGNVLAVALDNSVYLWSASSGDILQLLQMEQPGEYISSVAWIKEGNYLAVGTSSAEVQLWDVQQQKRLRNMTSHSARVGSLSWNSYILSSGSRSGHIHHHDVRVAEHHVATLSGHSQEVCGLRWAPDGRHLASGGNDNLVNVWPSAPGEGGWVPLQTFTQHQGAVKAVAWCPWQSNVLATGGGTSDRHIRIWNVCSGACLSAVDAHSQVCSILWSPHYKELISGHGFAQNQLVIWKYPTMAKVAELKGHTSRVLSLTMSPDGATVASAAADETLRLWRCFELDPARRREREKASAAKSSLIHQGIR
Chain of Fizzy-related protein homolog (Homo sapiens) (Q9UM11 whole entry): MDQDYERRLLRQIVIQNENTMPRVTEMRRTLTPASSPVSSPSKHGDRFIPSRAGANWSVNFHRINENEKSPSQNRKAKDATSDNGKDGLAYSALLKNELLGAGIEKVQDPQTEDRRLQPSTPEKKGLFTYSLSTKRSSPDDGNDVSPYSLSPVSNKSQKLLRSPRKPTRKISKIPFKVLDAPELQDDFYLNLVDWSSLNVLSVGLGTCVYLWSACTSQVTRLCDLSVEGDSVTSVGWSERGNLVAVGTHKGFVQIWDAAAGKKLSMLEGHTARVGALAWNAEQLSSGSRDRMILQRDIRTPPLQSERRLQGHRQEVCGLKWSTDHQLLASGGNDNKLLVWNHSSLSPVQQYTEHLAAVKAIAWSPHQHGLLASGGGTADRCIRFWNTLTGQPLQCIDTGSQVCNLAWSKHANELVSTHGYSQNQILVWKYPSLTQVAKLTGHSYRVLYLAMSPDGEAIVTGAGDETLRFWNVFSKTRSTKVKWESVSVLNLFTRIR

pKd [17]	SMILES	pIC50 (HepG2 [1])	Activity (HepG2 [2])	pIC50 (MCF7)	Activity (HepG2 [8])	pIC50 (Caov-3 cell line)	pIC50 (HeLa)	Activity (HepG2 [11])	Activity (HepG2 [14])	pIC50 (A549)	Activity (HepG2 [15])	pIC50 (A-375)	pIC50 (OVCAR-3)	also measured
4.31	Cc1ncc([N+](=O)[O-])n1CCOC(=O)NC(Nc1c(Cl)nc(N)nc1Cl)C(Cl)(Cl)Cl (configuration not stated)	4.59	1.08%	3.80	64.34%	3.96	4.20	Dose-dependent effect	25.27%	4.25	9.31%	4.47	–	inhibition [3]: Active; inhibition [4]: inactive; inhibition [5]: Active; Activity (HepG2 [6]): Active; inhibition [7]: Active; inhibition [9]: Active; Activity (HepG2 [10]): Active; Activity (HepG2 [12]): 6.9%; inhibition [13]: inactive; inhibition [16]: inactive; Activity (HepG2 [18]): Active; inhibition [19]: Active
3.91	Cc1ncc([N+](=O)[O-])n1CCOC(=O)NC(Nc1ncccn1)C(Cl)(Cl)Cl (configuration not stated)	< 3.52	2.39%	< 3.52	82.91%	< 3.52	3.66	Dose-dependent effect	7.85%	< 3.52	6.85%	3.71	< 3.52	Activity (HepG2 [20]): 30.02%; Activity (HepG2 [21]): Active; Activity (HepG2 [22]): Active; Activity (HepG2 [23]): 0.73%; inhibition [24]: Active; Activity (HepG2 [25]): 62.43%; Activity (HepG2 [26]): 6.82%; fold change (FC) (HepG2 [27]): 2.2
–	Cc1ncc([N+](=O)[O-])n1CCOC(=O)NC(Nc1ccncn1)C(Cl)(Cl)Cl (configuration not stated)	< 3.52	–	< 3.52	–	< 3.52	< 3.52	–	–	< 3.52	–	5.28	< 3.52	–
